Data from ChEMBL document CHEMBL1139880, “Potent and selective agonists of human melanocortin receptor 5: cyclic analogues of alpha-melanocyte-stimulating hormone” (J Med Chem, 2007).
Values belong to the compound of their own block, whether it stands above or below them. Starred links: 1 amine or outer side, 2 acyl side, 3 side chain; linkers in the order of their positions; H or OH if unused. Positions of bridges follow the written chain, without caps; N, C: chain ends. Non-standard residues stand in square brackets, D forms with d. Residues, ends and D or L forms follow the SMILES beside them. ξ: configuration not given here. X7 = O=C([C@H](Cc1ccc(Cc2ccccc2)cc1)N[*:1])[*:2]; X4 = O=C([C@H](CC1CCC(C2CCCCC2)CC1)N[*:1])[*:2]; Oic(3aξ,7aξ) = O=C(O)[C@@H]1CC2CCCCC2N1; X3 = O=C([C@H]1CC2CCCCC2N1[*:1])[*:2]; Pip = O=C(O)[C@@H]1CCCCN1; Nle = CCCC[C@H](N)C(=O)O

Legend:
[1] = molecular target: T1, Melanocortin receptor 3 (Homo sapiens, UniProt P41968); assay: Agonist activity at human MC3R expressed in CHO cells assessed as cAMP accumulation at 1 uM relative to [125I]NDPalphaMSH; format: functional, cell-based
[2] = molecular target: T2, Melanocortin receptor 4 (Homo sapiens, UniProt P32245); assay: Agonist activity at human MC4R expressed in CHO cells assessed as cAMP accumulation at 1 uM relative to [125I]NDPalphaMSH; format: functional, cell-based
[3] = molecular target: T3, Melanocyte-stimulating hormone receptor (Homo sapiens, UniProt Q01726); assay: Displacement of [125I]NDPalphaMSH from human cloned melanocortin receptor 1b expressed in CHO cells; format: cell-based
Target sequence in this assay (Q01726 whole entry): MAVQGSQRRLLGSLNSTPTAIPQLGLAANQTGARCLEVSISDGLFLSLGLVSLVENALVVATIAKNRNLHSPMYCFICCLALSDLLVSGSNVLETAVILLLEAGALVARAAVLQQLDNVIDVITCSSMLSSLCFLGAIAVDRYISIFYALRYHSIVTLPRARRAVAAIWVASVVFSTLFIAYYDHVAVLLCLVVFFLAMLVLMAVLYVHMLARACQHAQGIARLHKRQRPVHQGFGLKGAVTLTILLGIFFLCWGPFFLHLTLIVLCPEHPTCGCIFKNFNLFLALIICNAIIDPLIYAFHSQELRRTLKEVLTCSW

[4] = molecular target: T1, Melanocortin receptor 3; assay: Displacement of [125I]NDPalphaMSH from human cloned MC3R expressed in CHO cells; format: cell-based
[5] = molecular target: T2, Melanocortin receptor 4; assay: Displacement of [125I]NDPalphaMSH from human cloned MC4R expressed in CHO cells; format: cell-based
[6] = molecular target: T4, Melanocortin receptor 5 (Homo sapiens, UniProt P33032); assay: Displacement of [125I]NDPalphaMSH from human cloned MC5R expressed in CHO cells; format: cell-based
[7] = molecular target: T3, Melanocyte-stimulating hormone receptor; assay: Agonist activity at human melanocortin receptor 1b expressed in CHO cells assessed as cAMP accumulation; format: functional, cell-based
Procedure, shortened: (§1)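 Dissociated CHO cells were spun 5 min and resuspended in Earle's balanced salt solution with 10 mM HEPES pH 7.5, 5 mM MgCl2, 1 mM glutamine and 1 mg/mL BSA. They were incubated 40 min at room temperature with compound (0.003–5000 nM) plus 0.6 mM IBMX, then lysed with 0.1 M HCl. cAMP was measured by Flashplate cAMP assay.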
Target sequence in this assay (Q01726 whole entry): as above

[8] = molecular target: T1, Melanocortin receptor 3; assay: Agonist activity at human MC3R expressed in CHO cells assessed as cAMP accumulation; format: functional, cell-based; procedure, shortened: as §1
[9] = molecular target: T4, Melanocortin receptor 5; assay: Agonist activity at human MC5R expressed in CHO cells assessed as cAMP accumulation; format: functional, cell-based
[10] = molecular target: T2, Melanocortin receptor 4; assay: Inhibition of human cloned MC4R expressed in CHO cells at 2 uM relative to [125I]NDPalphaMSH; format: cell-based
[11] = molecular target: T3, Melanocyte-stimulating hormone receptor; assay: Agonist activity at human melanocortin receptor 1b expressed in CHO cells assessed as cAMP accumulation at 1 uM relative to [125I]NDPalphaMSH; format: functional, cell-based
Target sequence in this assay (Q01726 whole entry, looked up): as the sequence (Q01726 whole entry) above

[12] = organism: Homo sapiens; assay: Selectivity for human cloned MC5R over human cloned MC1bR
[13] = molecular target: T3, Melanocyte-stimulating hormone receptor; assay: Agonist activity at human melanocortin receptor 1b expressed in CHO cells assessed as cAMP accumulation relative to [125I]NDPalphaMSH; format: functional, cell-based
Target sequence in this assay (Q01726 whole entry, looked up): as the sequence (Q01726 whole entry) above

[14] = molecular target: T1, Melanocortin receptor 3; assay: Agonist activity at human MC3R expressed in CHO cells assessed as cAMP accumulation at 10 uM relative to [125I]NDPalphaMSH; format: functional, cell-based
[15] = molecular target: T2, Melanocortin receptor 4; assay: Agonist activity at human MC4R expressed in CHO cells assessed as cAMP accumulation at 10 uM relative to [125I]NDPalphaMSH; format: functional, cell-based
[16] = molecular target: T1, Melanocortin receptor 3; assay: Agonist activity at human MC3R expressed in CHO cells assessed as cAMP accumulation at 5 uM relative to [125I]NDPalphaMSH; format: functional, cell-based
[17] = molecular target: T2, Melanocortin receptor 4; assay: Agonist activity at human MC4R expressed in CHO cells assessed as cAMP accumulation at 5 uM relative to [125I]NDPalphaMSH; format: functional, cell-based; conditions: filed as agonist
[18] = organism: Homo sapiens; assay: Selectivity for human cloned MC5R over human cloned MC3R
[19] = molecular target: Melanocortin receptor (M4 and M5) (Homo sapiens) (UniProt P32245+P33032); assay: Selectivity for human cloned MC5R over human cloned MC4R; format: protein assay
[20] = molecular target: T1, Melanocortin receptor 3; assay: Agonist activity at human MC3R expressed in CHO cells assessed as cAMP accumulation at 2 uM relative to [125I]NDPalphaMSH; format: functional, cell-based
[21] = molecular target: T2, Melanocortin receptor 4; assay: Agonist activity at human MC4R expressed in CHO cells assessed as cAMP accumulation at […] relative to [125I]NDPalphaMSH; format: functional, cell-based; conditions: filed as partial agonist
[22] = molecular target: T1, Melanocortin receptor 3; assay: Agonist activity at human MC3R expressed in CHO cells assessed as cAMP accumulation at […] relative to [125I]NDPalphaMSH; format: functional, cell-based

T1 sequence (P41968 whole entry): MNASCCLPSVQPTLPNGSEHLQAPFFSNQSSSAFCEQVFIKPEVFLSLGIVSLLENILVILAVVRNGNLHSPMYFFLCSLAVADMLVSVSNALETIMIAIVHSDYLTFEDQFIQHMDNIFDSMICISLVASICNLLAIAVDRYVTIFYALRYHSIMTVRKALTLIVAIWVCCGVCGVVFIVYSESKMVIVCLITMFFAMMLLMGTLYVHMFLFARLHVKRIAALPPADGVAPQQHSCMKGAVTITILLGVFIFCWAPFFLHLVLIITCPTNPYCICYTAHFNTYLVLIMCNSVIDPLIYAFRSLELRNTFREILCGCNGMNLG
Melanocortin receptor (M4 and M5) (Homo sapiens), sequence (P32245 whole entry, looked up): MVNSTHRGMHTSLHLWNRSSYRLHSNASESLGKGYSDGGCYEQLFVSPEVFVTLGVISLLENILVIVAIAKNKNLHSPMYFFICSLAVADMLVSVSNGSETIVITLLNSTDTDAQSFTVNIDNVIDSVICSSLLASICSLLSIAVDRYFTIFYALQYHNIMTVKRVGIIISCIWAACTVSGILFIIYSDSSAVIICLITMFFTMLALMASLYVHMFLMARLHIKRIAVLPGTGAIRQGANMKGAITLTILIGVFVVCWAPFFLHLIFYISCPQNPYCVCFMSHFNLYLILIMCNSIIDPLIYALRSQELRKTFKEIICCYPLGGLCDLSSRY
Melanocortin receptor (M4 and M5) (Homo sapiens), sequence (P33032 whole entry, looked up): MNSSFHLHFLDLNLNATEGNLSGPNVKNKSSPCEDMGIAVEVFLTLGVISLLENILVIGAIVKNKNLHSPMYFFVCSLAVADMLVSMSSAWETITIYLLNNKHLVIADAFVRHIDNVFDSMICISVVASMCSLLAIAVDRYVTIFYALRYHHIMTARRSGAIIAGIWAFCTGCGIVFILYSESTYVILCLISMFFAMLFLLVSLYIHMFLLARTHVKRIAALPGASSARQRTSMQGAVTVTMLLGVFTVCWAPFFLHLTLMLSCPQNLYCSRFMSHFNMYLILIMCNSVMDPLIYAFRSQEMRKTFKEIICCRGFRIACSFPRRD
T2 sequence (P32245 whole entry): as the sequence (P32245 whole entry, looked up) above
T4 sequence (P33032 whole entry): as the sequence (P33032 whole entry, looked up) above

SMILES: CCCC[C@H](NC(C)=O)C(=O)N[C@H]1CC(=O)NCCCC[C@@H](C(N)=O)NC(=O)[C@H](Cc2c[nH]c3ccccc23)NC(=O)[C@@H]2CCCN2C(=O)[C@@H](Cc2ccc(Cl)cc2)NC(=O)[C@H](Cc2c[nH]cn2)NC1=O
IC50 [3]: 0.56 µM (antagonist)
IC50 [4]: > 20 µM
IC50 [5]: 4.5 µM (antagonist)
IC50 [6]: 1.3 µM (antagonist)
EC50 [7]: 0.063 µM (agonist)
EC50 [8]: > 5 µM
EC50 [9]: 0.082 µM (agonist)

SMILES: CCCC[C@H](NC(C)=O)C(=O)N[C@H]1CC(=O)NCCCC[C@@H](C(N)=O)NC(=O)[C@H](Cc2c[nH]c3ccccc23)NC(=O)[C@@H]2CCCCN2C(=O)[C@H](CC2CCC(C3CCCCC3)CC2)NC(=O)[C@H]2CC3CCCCC3N2C1=O (some centres not stated) (Ac-[Nle]D[X3][X4][Pip]WK-NH2; lactam 2-7)
IC50 ([3]; cho): 1.3 µM (antagonist)
IC50 ([4]; cho): > 1 µM
IC50 ([6]; cho): 0.7 µM (antagonist)
inhibition [10]: 25%
EC50 ([8]; cho): > 0.5 µM
EC50 ([9]; cho): > 0.5 µM
Activity [11]: 13%
Activity ([2]; filed as partial agonist): 39%
Ratio IC50 [12]: 1.8

SMILES: CCCC[C@H](NC(C)=O)C(=O)N[C@H]1CC(=O)NCCCC[C@@H](C(N)=O)NC(=O)[C@H](Cc2c[nH]c3ccccc23)NC(=O)[C@@H]2CCCN2C(=O)[C@@H](Cc2ccc(OCC)cc2)NC(=O)[C@H](Cc2cnc[nH]2)NC1=O
IC50 [3]: 0.43 µM (antagonist)
IC50 [4]: > 10 µM
IC50 [6]: 0.34 µM (antagonist)
EC50 [7]: 0.06 µM (agonist)
EC50 [8]: > 2.5 µM
EC50 [9]: 0.27 µM (agonist)

SMILES: CCCC[C@H](NC(C)=O)C(=O)N[C@H]1CC(=O)NCCCC[C@@H](C(N)=O)NC(=O)[C@H](Cc2cc3ccccc3[nH]2)NC(=O)[C@@H]2CCCN2C(=O)[C@@H](Cc2ccccc2)NC(=O)[C@H](Cc2cnc[nH]2)NC1=O
Activity [14]: 2%
Activity [15]: 6%

SMILES: CCCC[C@H](NC(C)=O)C(=O)N[C@H]1CC(=O)NCCCC[C@@H](C(N)=O)NC(=O)[C@H](Cc2cc3ccccc3[nH]2)NC(=O)[C@@H]2CCCN2C(=O)[C@H](Cc2ccccc2)NC(=O)[C@H](Cc2cnc[nH]2)NC1=O
Activity [14]: 5%
Activity [15]: 7%

SMILES: CCCC[C@H](NC(C)=O)C(=O)N[C@H]1CC(=O)NCCCC[C@@H](C(N)=O)NC(=O)[C@H](Cc2c[nH]c3ccccc23)NC(=O)[C@@H]2CCCN2C(=O)[C@H](Cc2ccc(-c3ccccc3)cc2)NC(=O)[C@@H]2CC3CCCCC3N2C1=O (some centres not stated)
Activity [16]: 1%
Activity [17]: 97%
Ratio IC50 [12]: 780
Ratio IC50 [18]: 440
Ratio IC50 [19]: 470

SMILES: CCCC[C@H](NC(C)=O)C(=O)N[C@H]1CC(=O)NCCCC[C@@H](C(N)=O)NC(=O)[C@H](Cc2c[nH]c3ccccc23)NC(=O)[C@@H]2CCCCN2C(=O)[C@H](Cc2ccc(Cc3ccccc3)cc2)NC(=O)[C@@H]2CC3CCCCC3N2C1=O (some centres not stated) (Ac-[Nle]D[Oic(3aξ,7aξ)][X7][Pip]WK-NH2; lactam 2-7)
Activity [11]: 3%
Activity [1]: 2%

Second part, the compound after the results:

Activity [1]: 1%
Activity ([2]; filed as partial agonist): 43%
SMILES: CCCC[C@H](NC(C)=O)C(=O)N[C@H]1CC(=O)NCCCC[C@@H](C(N)=O)NC(=O)[C@H](Cc2c[nH]c3ccccc23)NC(=O)[C@@H]2CCCCN2C(=O)[C@H](Cc2ccc(-c3ccccc3)cc2)NC(=O)[C@H](C2CCCCC2)NC1=O

IC50 [3]: 0.0059 µM (antagonist)
IC50 [4]: 1.4 µM (antagonist)
IC50 [5]: 0.57 µM (antagonist)
IC50 [6]: 0.00072 µM (antagonist)
EC50 [7]: 0.0033 µM (agonist)
EC50 [8]: 0.37 µM (agonist)
EC50 [9]: 0.00037 µM (agonist)
SMILES: CCCC[C@H](NC(C)=O)C(=O)N[C@H]1CC(=O)NCCCC[C@@H](C(N)=O)NC(=O)[C@H](Cc2c[nH]c3ccccc23)NC(=O)[C@@H]2CCCCN2C(=O)[C@@H](Cc2ccc(-c3ccccc3)cc2)NC(=O)[C@H](Cc2c[nH]cn2)NC1=O

IC50 [3]: 0.045 µM (antagonist)
IC50 [4]: 1.5 µM
IC50 [5]: 1.2 µM (antagonist)
IC50 [6]: 0.0041 µM (antagonist)
EC50 [7]: 0.0053 µM (agonist)
EC50 [8]: 1.4 µM (agonist)
EC50 [9]: 0.0025 µM (agonist)
SMILES: CCCC[C@H](NC(C)=O)C(=O)N[C@H]1CC(=O)NCCCC[C@@H](C(N)=O)NC(=O)[C@H](Cc2c[nH]c3ccccc23)NC(=O)[C@@H]2CCCN2C(=O)[C@@H](Cc2ccc(-c3ccccc3)cc2)NC(=O)[C@H](Cc2c[nH]cn2)NC1=O

Activity [13]: 33%
Activity [1]: 3%
Activity ([2]; filed as agonist): 77%
Ratio IC50 [12]: 670
SMILES: CCCC[C@H](NC(C)=O)C(=O)N[C@H]1CC(=O)NCCCC[C@@H](C(N)=O)NC(=O)[C@H](Cc2c[nH]c3ccccc23)NC(=O)[C@@H]2CCCCN2C(=O)[C@H](Cc2ccc(-c3ccccc3)cc2)NC(=O)[C@H](C(C)C)NC1=O

IC50 [3]: > 10 µM
IC50 [4]: > 10 µM
IC50 [5]: > 10 µM
IC50 [6]: 0.05 µM (antagonist)
EC50 [7]: > 0.5 µM
EC50 [9]: 0.001 µM (agonist)
SMILES: CCCC[C@H](NC(C)=O)C(=O)N[C@H]1CC(=O)NCCCC[C@@H](C(N)=O)NC(=O)[C@H](Cc2c[nH]c3ccccc23)NC(=O)[C@@H]2CCCCN2C(=O)[C@@H](Cc2ccc(-c3ccccc3)cc2)NC(=O)[C@H](C2CCCCC2)NC1=O

IC50 [3]: 2.1 µM (antagonist)
IC50 [4]: 0.63 µM (antagonist)
IC50 [5]: 1 µM (antagonist)
IC50 [6]: 0.0029 µM (antagonist)
EC50 [7]: 0.35 µM (agonist)
EC50 [9]: 0.0016 µM (agonist)
SMILES: CCCC[C@H](NC(C)=O)C(=O)N[C@H]1CC(=O)NCCCC[C@@H](C(N)=O)NC(=O)[C@H](Cc2c[nH]c3ccccc23)NC(=O)[C@@H]2CCCN2C(=O)[C@@H](Cc2ccc(-c3ccccc3)cc2)NC(=O)[C@@H]2CCCN2C1=O

Activity [2]: 9%
Activity [20]: 8%
Ratio IC50 [12]: 430
Ratio IC50 [18]: 1800
Ratio IC50 [19]: 1060
SMILES: CCCC[C@H](NC(C)=O)C(=O)N[C@H]1CC(=O)NCCCC[C@@H](C(N)=O)NC(=O)[C@H](Cc2c[nH]c3ccccc23)NC(=O)[C@@H]2CCCCN2C(=O)[C@H](Cc2ccc(-c3ccccc3)cc2)NC(=O)[C@@H]2CCCN2C1=O

Activity [21]: 41%
Ratio IC50 [12]: 8
Ratio IC50 [18]: 1940
Ratio IC50 [19]: 790
SMILES: CCCC[C@H](NC(C)=O)C(=O)N[C@H]1CC(=O)NCCCC[C@@H](C(N)=O)NC(=O)[C@H](Cc2c[nH]c3ccccc23)NC(=O)[C@@H]2CCCCN2C(=O)[C@H](Cc2ccc(-c3ccccc3)cc2)NC(=O)[C@H](Cc2c[nH]cn2)NC1=O

Activity [11]: 16%
Activity [1]: 0%
Activity ([2]; filed as agonist): 72%
SMILES: CCCC[C@H](NC(C)=O)C(=O)N[C@H]1CC(=O)NCCCC[C@@H](C(N)=O)NC(=O)[C@H](Cc2c[nH]c3ccccc23)NC(=O)[C@@H]2CCCCN2C(=O)[C@H](Cc2ccc(-c3ccccc3)cc2)NC(=O)[C@H](c2ccccc2)NC1=O

Activity ([15]; filed as partial agonist): 40%
Activity [22]: 2%
Ratio IC50 [12]: 720
Ratio IC50 [18]: 217
Ratio IC50 [19]: 340
SMILES: CCCC[C@H](NC(C)=O)C(=O)N[C@H]1CC(=O)NCCCC[C@@H](C(N)=O)NC(=O)[C@H](Cc2c[nH]c3ccccc23)NC(=O)[C@@H]2CCCN2C(=O)[C@H](Cc2ccc(-c3ccccc3)cc2)NC(=O)[C@@H]2CCCN2C1=O
